pEC50: −log10 of the molar value. Residues, ends and D or L forms follow the SMILES beside them.
What was measured:
PC-12 [1] = test: Scavenging activity against nitric oxide radical generation in rat PC12 cells assessed as cell survival by MTT assay; format: functional, cell-based
Method in brief: (§1)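 PC12 cells in DMEM with 10% heat-inactivated horse serum, 5% FBS, 1.0 mM pyruvate, penicillin/streptomycin, 37 °C, 5% CO2; seeded 20,000/well on poly-L-lysine, 24 h attachment. Pretreated 1 h with 12.5–200 µM. Insult: 2 mM SNP 2 h (NO), 1 mM H2O2 1 h, or 1 mM H2O2/30 µM Fe(II) 1 h (•OH). For SNP, fresh media then 14 h culture. Survival by MTT; EC50 (µM).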

PC-12 [2] = test: Scavenging activity against hydrogen peroxide radical generation in rat PC12 cells assessed as cell survival by MTT assay; format: functional, cell-based; method in brief: as §1
Aorta [3] = test: Scavenging activity against nitric oxide radical generation in Wistar rat aortic strips cells assessed as inhibition of acetylcholine-induced vasorelaxation at 0.1 umol/L
Rattus norvegicus [4] = species: Rattus norvegicus; test: Antithrombotic effect in Wistar rat assessed as reduction in wet thrombus mass at 5 umol/L; format: functional
Method in brief: (§2)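 Male Wistar rats 250-300 g, sodium pentobarbital 80.0 mg/kg ip; arteriovenous shunt (polyethylene tube with weighed 6 cm thread, sodium heparin 50 IU/mL in NS) from right carotid to left jugular vein. Compound dissolved in NS just before use, kept on ice, injected via tube; NS vehicle. Blood flowed 15 min; wet thrombus weighed, dry weight after 2 weeks in desiccator.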

Aorta [5] = test: Scavenging activity against nitric oxide radical generation in Wistar rat aortic strips cells assessed as inhibition of acetylcholine-induced vasorelaxation at 1 umol/L; format: functional, tissue-based
Method in brief: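 Rat aortic strips in 37 °C oxygenated (95% O2/5% CO2) Krebs, pH 7.4, on tension transducers. Precontracted with noradrenaline (final 10^-9 mol/L), washed, stabilized 30 min, recontracted; at peak, compound in water (final 10^-6 mol/L) or NS added, then ACh (final 10^-6 mol/L). Percent inhibition of ACh-induced relaxation recorded.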

Rattus norvegicus [6] = species: Rattus norvegicus; test: Antithrombotic effect in Wistar rat assessed as reduction in dry thrombus mass at 5 umol/L; format: functional; method in brief: as §2
PC-12 [7] = test: Scavenging activity against […] generation in rat PC12 cells assessed as cell survival by MTT assay; format: functional, cell-based; method in brief: as §1
Aorta [8] = test: Scavenging activity against nitric oxide radical generation in Wistar rat aortic strips cells assessed as inhibition of acetylcholine-induced vasorelaxation at 0.01 umol/L
Rattus norvegicus [9] = species: Rattus norvegicus; test: Protective effect in sham ischemia reperfusion Wistar rat model assessed as malondialdehyde per mg of protein; format: functional
Rattus norvegicus [10] = species: Rattus norvegicus; test: Protective effect in ischemia reperfusion Wistar rat model assessed as malondialdehyde per mg of protein; format: functional
Rattus norvegicus [11] = test: Reduction in infarct size in ischemia reperfusion Wistar rat model assessed as infarct size over risk zone at 10 mg/kg; format: functional; set-up: scale not given: the % may be the effect or the level left
Method in brief: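 Male Wistar rats 250-300 g, pentobarbital 80.0 mg/kg ip; left coronary artery occluded 30 min by snare, then 120 min reperfusion. Compound 10 mg/kg in DMSO–0.9% NaCl (1:103 v/v) infused transjugularly 15 min before occlusion. Ventricular 1 mm slices stained with 1% TTC 15 min at 37 °C, with Evans blue for area at risk; infarct/risk zone %, n = 8, mean ± SE, t-test.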

Structure (SMILES)	pEC50 (PC-12 [1])	pEC50 (PC-12 [2])	inhibition (Aorta [3])	Activity (Rattus norvegicus [4])	inhibition (Aorta [5])	Activity (Rattus norvegicus [6])	pEC50 (PC-12 [7])	inhibition (Aorta [8])	also measured
COc1cc(C2N[C@H](C(=O)N[C@@H](CCCNC(=N)N)C(=O)NCC(=O)NN(CC(=O)O)CC(=O)N[C@H](C(=O)O)C(C)C)Cc3c2[nH]c2ccccc32)cc(OC)c1O (stereo partly drawn)	4.05	4.34	63.7%	25.46 mg	90.1%	4.85 mg	4.03	13%	
CC(C)[C@H](NC(=O)[C@H](CC(=O)O)NC(=O)CNC(=O)[C@@H](N)CCCNC(=N)N)C(=O)O (H-RGDV-OH)				35.75 mg		6.78 mg			
CC(C)[C@H](NC(=O)CN(CC(=O)O)NC(=O)CNC(=O)[C@@H](N)CCCNC(=N)N)C(=O)O				41.8 mg		7.83 mg			
CC(C)[C@H](NC(=O)[C@H](CC(=O)O)NC(=O)CNC(=O)CN(N)CCCNC(=N)N)C(=O)O				27.04 mg		4.39 mg			
COc1cc(C2N[C@H](C(=O)N[C@@H](CCCNC(=N)N)C(=O)NNCC(=O)N[C@@H](CC(=O)O)C(=O)N[C@H](C(=O)O)C(C)C)Cc3c2[nH]c2ccccc32)cc(OC)c1O (stereo partly drawn) [listing 1 of 2 here]				24.54 mg		3.79 mg			
COc1cc(C2N[C@H](C(=O)N[C@@H](CCCNC(=N)N)C(=O)NNCC(=O)N[C@@H](CC(=O)O)C(=O)N[C@H](C(=O)O)C(C)C)Cc3c2[nH]c2ccccc32)cc(OC)c1O (stereo partly drawn) [listing 2 of 2 here]	4.04	4.39					4.04		
COc1cc(C2N[C@H](C(=O)N[C@@H](CCCNC(=N)N)C(=O)NNCC(=O)N[C@H](CC(=O)O)C(=O)N[C@H](C(=O)O)C(C)C)Cc3c2[nH]c2ccccc32)cc(OC)c1O (stereo partly drawn)			71%		95.8%			14.1%	
COc1cc(C2N[C@H](C(=O)NN(CCCNC(=N)N)CC(=O)NCC(=O)N[C@@H](CC(=O)O)C(=O)N[C@H](C(=O)O)C(C)C)Cc3c2[nH]c2ccccc32)cc(OC)c1O (stereo partly drawn) [listing 1 of 2 here]	4.02	4.12					4.02		
COc1cc(C2N[C@H](C(=O)O)Cc3c2[nH]c2ccccc32)cc(OC)c1O (stereo partly drawn)	4.05	4.46	55.3%	44.01 mg	81%	8.03 mg	4.07	10.8%	
CC(C)[C@H](NC(=O)[C@H](CC(=O)O)NC(=O)CNNC(=O)[C@@H](N)CCCNC(=N)N)C(=O)O				34.98 mg		7.05 mg			
COc1cc(C2N[C@H](C(=O)NN(CCCNC(=N)N)CC(=O)NCC(=O)N[C@@H](CC(=O)O)C(=O)N[C@H](C(=O)O)C(C)C)Cc3c2[nH]c2ccccc32)cc(OC)c1O (stereo partly drawn) [listing 2 of 2 here]				21.05 mg		2.23 mg			Activity (Rattus norvegicus [9]): 2.52 nmol/mg; Activity (Rattus norvegicus [10]): 2.91 nmol/mg; Activity (Rattus norvegicus [11]): 35%
COc1cc(C2N[C@H](C(=O)NN(CCCNC(=N)N)CC(=O)NCC(=O)N[C@H](CC(=O)O)C(=O)N[C@H](C(=O)O)C(C)C)Cc3c2[nH]c2ccccc32)cc(OC)c1O (stereo partly drawn)			75.3%		97.2%			28.3%	
